dFosB activator – activators of delta FosB homodimer, primary screen, biochemical, fluorescence polarization, TAMRA-CDK5 oligo, single point | activation, % at 25 µM | purified delta FosB; percent of positive-control signal above neutral wells | AID 493131, 2011 | 340,000 tested, 0.99% active | Protein FosB (Mus musculus), P13346;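 active means mean activation above about 17%, with every replicate also reaching it, limit read from the data, passing the limit was not always enough; inconclusive means only one of the two conditions met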
PAX8 inh HTS – inhibitors of PAX8-driven TPO luciferase reporter, primary screen, RMG-I cells, single concentration; SteadyGlo, 24 h; inhibition, % at 12.6 µM; 360,000 tested, 1.2% active;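 active means mean replicate inhibition at least 60% with every replicate also reaching 60%; inconclusive means only one of the two criteria is met; inactive means mean below 60% and not all replicates reaching 60%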;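 further: luciferase light reporting Pax8 driven TPO promoter activity; plate controls were median of neutral control wells for no effect and mitoxantrone controls for full effect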
Cneo AK release – Cryptococcus neoformans cell lysis inducers, primary screen, AK release luminescence, single concentration | C. neoformans lysis, adenylate kinase release luminescence, 4 h; normalised: neutral wells 0, clomiphene wells 100 | lysis activity, % at 15 µM | 360,000 tested, 0.2% active | AID 651654, 2012;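 active means mean lysis activity across replicates of at least 80%, whatever share of replicates individually reach that level; inactive means mean lysis activity below 80%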
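Assay system: log-phase C. neoformans yeast / Quantity: yeast cell density of 5 × 10^6 cells/mL / Medium: fresh YPD growth medium / Compound: single dose / Timing: static 4 h at 37 °C with compound, 1 h detection / Measured by: adenylate kinase release luminescence / Read-out: lysis from increased AK signal / Benchmarks: Clomiphene as positive lysis control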
CDK5 p35 inh – inhibitors of human CDK5/p35 kinase, primary screen, biochemical, single concentration | Cyclin-dependent kinase 5 (Homo sapiens) + Cyclin-dependent kinase 5 activator 1 (Homo … | Recombinant CDK5/p35, ADP-Glo luminescence, 60 min | inhibition, % at 10 µM | 330,000 tested, 0.01% active | AID 488839, 2010;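 active means highest replicate inhibition of at least 50% and at least 75% of replicates reaching 50%; inconclusive means only one of the two criteria met; inactive means both criteria failed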;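 further: plate controls were DMSO neutral control for no effect and GW8510 at 10 µM for full effect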
Target sequence (Q00535 whole entry, looked up): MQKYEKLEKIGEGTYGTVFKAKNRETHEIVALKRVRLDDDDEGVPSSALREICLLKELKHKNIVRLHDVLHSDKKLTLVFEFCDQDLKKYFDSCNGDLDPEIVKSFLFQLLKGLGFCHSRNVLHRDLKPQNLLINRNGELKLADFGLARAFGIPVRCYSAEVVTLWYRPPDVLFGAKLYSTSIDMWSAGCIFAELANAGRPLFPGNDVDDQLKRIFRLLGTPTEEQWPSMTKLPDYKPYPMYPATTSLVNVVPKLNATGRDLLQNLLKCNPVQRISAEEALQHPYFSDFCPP
Target sequence (Q15078 whole entry, looked up): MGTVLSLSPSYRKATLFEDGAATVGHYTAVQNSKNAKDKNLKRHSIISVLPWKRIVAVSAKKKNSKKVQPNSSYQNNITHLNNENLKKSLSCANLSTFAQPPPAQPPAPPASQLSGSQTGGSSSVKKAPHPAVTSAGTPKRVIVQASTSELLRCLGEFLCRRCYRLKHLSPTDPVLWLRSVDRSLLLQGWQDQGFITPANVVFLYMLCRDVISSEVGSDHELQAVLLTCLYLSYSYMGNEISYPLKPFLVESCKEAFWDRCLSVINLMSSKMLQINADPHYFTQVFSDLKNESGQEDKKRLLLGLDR
INS-1E GSIS act – GLuc luminescence reporter in INS-1E cells, primary screen for activators of glucose-dependent secretion of insulin; 370,000 tested, 0.61% active; INS-1E GLuc reporter insulin secretion, 2-3 h; activation, % at 16.6 µM;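 active means lowest replicate activation of at least 40%, so every replicate reaches that level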;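 further: 0% = median of neutral control wells and 100% = median of IBMX positive control wells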
HIV Env fusion – inhibitors of HIV-1 Env-driven cell-cell fusion, primary screen, HeLa-JRFL effector, CEM21 target cells, luciferase | 360,000 tested, 1.1% active | inhibition, % at 12.3 µM | AID 651610, 2012;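 active means mean replicate inhibition score of at least 50 and every replicate individually at or above 50; inconclusive means only one of the two criteria met; inactive means mean below 50 and not all replicates reaching 50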;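 further: 0% = plate neutral controls and 100% = maraviroc near 300 nM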
An asterisk follows results filed as active; ? = inconclusive; / = no result given; ! = a repeat was not active; [ ] = remark or other dose. Shown are actives, neighbours in structure and some others; about 2.9% of the full set was active somewhere.

SMILES	dFosB activator	PAX8 inh HTS	Cneo AK release	CDK5 p35 inh	INS-1E GSIS act	HIV Env fusion
COc1ccc(NC(=O)Nc2ccc3c(c2)C(=O)N([C@@H](C)CO)C[C@H](C)[C@@H](CN(C)C(=O)c2ccccc2)OCCCC[C@H](C)O3)cc1	/	13	-1	/	-6	-21[16.7 µM]
CC(C)NC(=O)NCC[C@@H]1CC[C@@H](NC(=O)c2ccc(F)cc2)[C@@H](CO)O1	/	-7	1	/	11	1[16.7 µM]
COc1cccc(/C=N/NC(=O)C(=O)N/N=C/c2cccc(OC)c2O)c1O	11	6	/	0	-2	10
C[C@@H]1CC=CC[C@@H](c2ccc(F)cc2)NC(=O)[C@H](C)N(C)C(=O)c2ccccc2O1 (mixture of isomers)	/	/	/	/	26	/
CCCOc1cc(NCc2ccccc2)c2ncn(C(C)C)c2c1	-19	25	19	0	-26	-12
CC(OC(=O)c1ccc(S(C)(=O)=O)c([N+](=O)[O-])c1)C(=O)NC1C2CC3CC(C2)CC1C3 (stereo not given)	/	106*	1	/	143*	-57
CO[C@H]1CN(C)C(=O)c2ccc(NS(=O)(=O)c3ccccc3)cc2OC[C@H](C)N(Cc2ccccn2)C[C@H]1C	/	-9	-1	/	-9	/
CC[N+]1(C)CCC(O)(c2ccc(OC)cc2)C(C(=O)c2ccc(OC)cc2)C1 (stereo not given)	-5	76*	/	1	214*	24
Cc1ccccc1S(=O)(=O)N1CC(=O)N2[C@H](CO)[C@H](c3ccc(C#CCC(C)C)cc3)[C@H]2C1	/	66*	/	/	9	/
CC(=O)Nc1ccc(S(=O)(=O)N2CCC(C(=O)c3ccc(Cl)cc3)CC2)cc1	-10	18	-5	0	/	56*
O=C1N/C(=N\N=C\c2cccs2)SC1Cc1ccc(Cl)cc1 (stereo not given)	2	0	5	2	-1	-15
O=c1cccc2n1Cc1cc3ccccc3nc1-2	-5	-91	0	0	/	/
CN(C)c1ccc(/C=C/c2cccc[n+]2[O-])cc1	-5	-84	-11	1	/	-9
CCCCOC(=O)/C(=C/c1cn(C)c2ccccc12)NC(=O)c1ccc(OC)cc1	0	11	3	0	3	-4
COc1ccc(COCC(O)CN2CCC(C(N)=O)CC2)cc1OC (stereo not given)	-3	16	/	1	14	40
COCCNc1nc(NCc2ccc(NC(C)=O)cc2)c2sc(-c3ccccc3)cc2n1	/	86*	-3	/	29	5
COc1ccc(S(=O)(=O)N[C@@H]2C=C[C@@H](CC(=O)N3CCC(Cc4ccccc4)CC3)O[C@H]2CO)cc1	/	-1	95*	/	-17	1[16.7 µM]
COc1ccc(Nc2ncc(C(=O)N3CCN(c4ccc(F)cc4)CC3)c3ccccc23)cc1	-8	/	-3	1	/	93*
C=CCNc1nc(NCc2ccco2)nc(OCC)n1	-3	/	1	1	58*	/
C[C@@H]1CN([C@@H](C)CO)C(=O)c2cc(NC(=O)Nc3cccc4ccccc34)ccc2O[C@@H](C)CCCCO[C@@H]1CN(C)S(=O)(=O)c1cccs1	/	1	2	/	17	9[16.7 µM]
Cc1cccc(Nc2nc(N)c([N+](=O)[O-])c(N3CCCC(C)C3)n2)c1 (stereo not given)	45*	47	/	10	2	12
Cn1c(=O)n(C)c2cc([N+](=O)[O-])c(N3CCN(C(=O)c4ccccc4Cl)CC3)cc21	-7	/	0	3	/	90*
O=C(C[C@H]1CC[C@@H]2[C@H](COC[C@H](O)CN2Cc2ccc(Oc3ccccc3)cc2)O1)N1CCc2ccccc2C1	/	28	1	/	/	46[16.7 µM]
O=C1c2ccccc2C(Nc2ccc(S(=O)(=O)N3CCCCCC3)cc2)N1c1ccccn1 (stereo not given)	-6	4	1	-4	/	5
Cc1ccc(S(=O)(=O)N2C[C@H](O)COC[C@H]3O[C@@H](CC(=O)NCc4ccc(Cl)c(Cl)c4)CC[C@@H]32)cc1	/	75*	-2	/	-11	/
SMILES	dFosB activator	PAX8 inh HTS	Cneo AK release	CDK5 p35 inh	INS-1E GSIS act	HIV Env fusion
COc1ccc(S(=O)(=O)Nc2ccc3c(c2)C(=O)N([C@H](C)CO)C[C@H](C)[C@H](CN(C)S(=O)(=O)c2ccc(C)cc2)O3)cc1	/	-13	0	/	3	21[16.7 µM]
CO[C@H]1CN(C)C(=O)c2ccc(NS(=O)(=O)CC(F)(F)F)cc2OC[C@H](C)N(C)C[C@@H]1C	/	-3	/	/	-3	/
O=C(N/N=C/c1ccc(OC(=O)c2ccccc2)cc1)c1cccnc1	0	4	-7	1	4	57*
CCC(=O)Nc1cc(C(=O)O)ccc1S(=O)(=O)c1ccc(C)cc1	3	64*	-3	-1	11	/
C=C1CCN([C@@H](CC(C)C)C(=O)NCc2ccccc2)S(=O)(=O)c2ccccc21	-2	8	0	0	-14	23
C[C@@H]1CN([C@@H](C)CO)C(=O)c2cc(C#CC(C)(C)O)cnc2O[C@@H]1CN(C)C(=O)CN(C)C	/	/	2	/	-18	-18[16.7 µM]
CCCC#Cc1ccc2c(c1)O[C@@H](CN(C)C)[C@@H](C)CN([C@@H](C)CO)S2(=O)=O	/	-14	101*	/	10	3[16.7 µM]
Cc1nnc(SCc2ccc(F)cc2)s1	3	/	3	-2	/	/
COc1cc(CN2C[C@@H]3N[C@H](C2)C3c2ccc(-c3ccccc3C)cc2)cc(OC)c1 (stereo not given in full)	/	73*!	/	/	2	/
Cc1cc(C)nc(NC(=O)c2ccc(Cl)cc2Cl)n1	-7	-18	3	0	68*	4
COc1ccc(S(=O)(=O)N(C)C[C@H]2Oc3ccc(NC(=O)Nc4ccccc4)cc3C(=O)N([C@@H](C)CO)C[C@@H]2C)cc1	/	/	-1	/	5	4[16.7 µM]
O=C(N/N=C/c1sc(N2CCOCC2)nc1-c1ccccc1)c1cccc(S(=O)(=O)N2CCOCC2)c1	-12	50	/	-1	9	88*
O=C(N/N=C/c1cccnc1)c1ccc(Cl)c(Cl)c1	-7	-2	/	0	17	-1
COc1ccc(/C=N/n2c(-c3n[nH]c4c3CCC4)n[nH]c2=S)cc1OC	-7	-15	/	1	45*	9
Cc1ccc2[nH]c(=O)c(CN(CCc3ccccc3)C(c3nnnn3Cc3ccco3)C(C)C)cc2c1 (stereo not given)	0	10	-1	1	-4	72*

Source: PubChem BioAssay (Broad Institute)
